Screens from PubChem.
Hits are enriched below; roughly 3.8% of the tested compounds scored in any of these assays.
KCNQ1 pot: potentiates or activates the human KCNQ1 potassium channel; CHO-K1 KCNQ1, thallium flux FluxOR fluorescence; hits give high values; B-score at 10 µM; 0.35% of 310,000 active; AID 2648;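 active = fluorescence ratio B-score, a plate-corrected score, at least three library SD, with initial intensity B-score within 5 SD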
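Assay system: CHO-K1 cells stably expressing KCNQ1. Medium: assay buffer for compound exposure, DMSO matched across wells. Timing: 37 °C overnight plating, 90-min dark dye load, 20-min compound pretreatment. Signal: kinetic FluxOR fluorescence, 10 s baseline plus 110 s post-stimulus.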
KCNK3 inh: human KCNK3 channel inhibition, primary screen | O14649 | CHO-KCNK3 thallium flux, FluxOR fluorescence; hits give low values | B-score at 10 µM | 0.84% of 340,000 active | AID 602410;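 active = B-score under library mean minus 4 SD, starting fluorescence ratio at most library mean plus 5 SD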;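 also: more negative B-score means stronger inhibition of thallium flux through KCNK3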
KCNK9 inh: inhibitors of human KCNK9 two-pore domain potassium channel; HEK293 KCNK9, FluxOR thallium flux fluorescence; hits give low values; 1.2% of 310,000 active; B-score at 10 µM; Q9NPC2;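 active = ratio B-score over 3 SD below the library mean, with starting fluorescence within 5 SD of its mean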;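 also: negative B-score means less thallium flux so channel inhibition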
KCNQ1 inh: blocks the human KCNQ1 potassium channel; CHO-K1 KCNQ1, FluxOR thallium flux fluorescence; hits give high values; P51787; 1.3% of 310,000 active; B-score at 10 µM; AID 2642;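 active = compounds whose thallium flux B-score, printed positive for inhibition, exceeds three library SD while starting fluorescence stays within three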;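 also: channel opened by potassium depolarization with thallium stimulus after 20 min compound exposure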
hERG rescue: compounds protecting human hERG from proarrhythmic drug block. CHO-hERG, FluxOR thallium flux, dofetilide IC70 present. Q12809. activation (rescue from dofetilide block), less the hit threshold, % at 10 µM. 0.51% of 310,000 active;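 active = activation above the mean of controls blocked by dofetilide plus 5 SD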;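 also: thallium influx through hERG after potassium depolarization seen as dye fluorescence rise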
Kir21 block: inhibitors of mouse Kir2.1 inward-rectifier potassium channel; 0.85% of 310,000 active; B-score at 10 µM; HEK293-Kir2.1, FluxOR thallium flux fluorescence; hits give low values; P35561;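 active = fluorescence ratio B-score at or below minus 3 SD of library scores, with starting-brightness B-score within 2 SD, cut at about -4.2 in these data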;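 also: channel flux triggered by added potassium and thallium sulfate stimulus; B-score of peak minus minimum fluorescence over baseline after thallium stimulus; more negative B-score means stronger Kir2.1 block with less thallium influx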
KCNQ1 block val: human KCNQ1 channel inhibition, validation assay; shares compounds with KCNQ1 inh; KCNQ1 cell line, FluxOR thallium flux fluorescence; inhibition, % at 10 µM; 93% of 1,600 active;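 active = primary screen active, with duplicate mean exceeding buffer control mean plus 3 SD of buffer wells, cut at about 28% in these data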;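 also: 0% = buffer control ratio and 100% = XE991 inhibitor control ratio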
CHO KCNQ1 ctr: activity in parental CHO cells lacking KCNQ1 | fluorescence ratio (Tl flux) at 10 µM | shares compounds with KCNQ1 inh | 21% of 1,600 active | parental CHO-K1, FluxOR thallium flux fluorescence ratio; hits give low values; zero means no signal rise above baseline;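 active = mean of duplicate thallium-flux fluorescence ratios in parental host cells more than 5 SD below the buffer control mean, cut at about 0.38 in these data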;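 also: ratio is peak minus minimum fluorescence divided by baseline fluorescence; actives read low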
KCNQ1 ephys val: confirmation of human KCNQ1 potassium channel inhibitors by electrophysiology. 20% of 490 active. shares compounds with KCNQ1 inh. calls only at 10 µM. KCNQ1-CHO cells, automated patch clamp current;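 active = KCNQ1 current drop exceeding 3 SD of negative control wells, seen in both duplicate runs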;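 also: steady state current during a 2 s step from -80 to +40 mV; negative values mean current inhibition and positive values mean potentiation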
KCNQ2 spec: KCNQ1 inhibitor that also blocks rat KCNQ2 channel | KCNQ2 cells, FluxOR thallium flux fluorescence | 71% of 1,600 active | inhibition, % at 10 µM | shares compounds with KCNQ1 inh;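 active = mean percent inhibition of the KCNQ2 thallium signal more than 5 SD above the buffer-only control wells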;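 also: KCNQ2 expressed in CHO cells; 0% = buffer control wells and 100% = XE-991 inhibitor control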
KCNQ1-KCNE1 inh: KCNQ1 inhibitor that also blocks human KCNQ1/KCNE1 channel. AID 652147. KCNQ1/KCNE1 cells, FluxOR thallium flux fluorescence. shares compounds with KCNQ1 inh. inhibition, % at 10 µM. 77% of 1,600 active;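 active = mean percent inhibition of duplicate wells above the buffer-only control mean plus 3 SD of those controls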;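 also: 0% = buffer only wells and 100% = XE-991 inhibitor control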
The depositor's hits bear a star; i = inactive; . = no result shown; + = active, no number.

SMILES	KCNQ1 pot	KCNK3 inh	KCNK9 inh	KCNQ1 inh	hERG rescue	Kir21 block	KCNQ1 block val	CHO KCNQ1 ctr	KCNQ2 spec	KCNQ1-KCNE1 inh	others
COc1ccc(-c2nc3ccccc3nc2-c2ccc(OC)cc2)cc1	i	i	i	10*	-9	0.33	88*	0.34*	96%*	115%*
CN=c1scc(-c2c[nH]c3ccccc23)n1C	.	i	.	.	.	.	.	.	.	.
COc1ccc(-c2csc3nc(C)nc(N4CCN(c5ccc(C(C)=O)cc5)CC4)c23)cc1OC	i	i	i	i	-13	-0.68	.	.	.	.
O=C1c2ccsc2SCCN1Cc1c(Cl)cccc1Cl	i	i	i	8*	-12	-2.2	69*	0.42	79%*	86%*
CCCCCCC[C@@H](C/C=C/CCC(=O)N(C)C/C(=C/Cl)C/C(=C\C(=O)N1C[C@H](O)CC1=O)OC)OC	.	i	.	.	.	.	.	.	.	.
NNC(=O)c1csc(-c2ncc(C(F)(F)F)cc2Cl)n1	i	i	i	i	-5	-0.83	.	.	.	.
CN(Cc1ccc(Cl)cc1Cl)C(=O)c1cccc(S(=O)(=O)N2CCN(c3ccccc3)CC2)c1	i	i	i	6*	-11	-0.67	92*	0.43	90%*	68%*	KCNQ1 ephys val=i
O=C(NCc1ccc(F)cc1)c1cccc(S(=O)(=O)N2CCOCC2)c1	.	i	.	.	.	.	.	.	.	.
Fc1ccc2[nH]c3c(NCc4ccccc4)ncnc3c2c1	i	i	i	7*	-24	-2.5	150*	0.4	73%*	76%*	KCNQ1 ephys val=i
CCOC(=O)N1CCN(c2nc3ccccc3nc2C(C#N)S(=O)(=O)c2ccc(C)cc2)CC1 (centres undefined)	i	i	i	9*	-10	-0.03	61*	0.51	i	50%*
CC(=O)N1CCN(c2nc3ccc([N+](=O)[O-])cc3s2)CC1	i	i	i	i	-4	-0.34	.	.	.	.
O=C(Nc1nc2c(s1)COc1ccccc1-2)c1cccs1	i	i	i	7*	-16	-0.36	44*	0.52	102%*	64%*
CC(Nc1ccc(Cl)cc1)c1cc(Cl)ccc1O (centres undefined)	i	i	i	6*	-7	-5.8*	124*	0.48	i	152%*
CCOC(=O)c1cnn(-c2ncnc3sc4c(c23)CCC4)c1N	i	i	i	i	-10	-0.68	.	.	.	.
CS(=O)(=O)c1ncc(Cl)c(C(=O)Nc2ccc(OC(F)F)cc2)n1	i	i	i	6*	-21	-5.3*	74*	0.34*	i	118%*
CSc1ccccc1C(=O)OCC(=O)Nc1cccnc1Cl	.	i	.	.	.	.	.	.	.	.
CCn1c(SCC(=O)N2CCCc3ccccc32)nc2ccccc2c1=O	i	i	i	i	-5	-3	.	.	.	.
COc1ccc([N+](=O)[O-])cc1NC(=O)c1ccc(CN(c2ccccc2)S(C)(=O)=O)cc1	i	i	i	i	-6	0.64	.	.	.	.
